Measurements taken from ChEMBL document CHEMBL1155242, “Radiolabeled 5-iodo-3'-O-(17beta-succinyl-5alpha-androstan-3-one)-2'-deoxyuridine and its 5'-monophosphate for imaging and therapy of androgen receptor-positive cancers: synthesis and biological evaluation” (J Med Chem, 2009).
Activity calls are given as the source filed them. The rule behind the calls is not given here.

Legend:
[1] = Stability in rabbit serum assessed as intact compound remaining at 10 to 20 uCi/mL after 60 mins by size-exclusion HPLC analysis; assay type: ADME, cell-free, Oryctolagus cuniculus; details: read-out: Stability
Summary of the method: (§1)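 Radioiodinated compound incubated 60 min with human, rabbit or mouse serum, or with purified human SHBG. Aliquots analysed on a TSK3000 size-exclusion column: 0.1 M potassium phosphate/0.1 M Na2SO4 (1:1, pH 6.8) for 20 min, then 0–40% CH3CN over 20 min, held 30 min, 0.7 mL/min. Protein-bound versus free radioactivity read from the peaks.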

[2] = target: T1, Sex hormone-binding globulin (Homo sapiens, UniProt P04278); assay: Binding affinity to human sex hormone binding globulin at 10 to 20 uCi up to 6 hrs by size-exclusion HPLC analysis; assay type: ADME
T1 sequence (P04278 whole entry): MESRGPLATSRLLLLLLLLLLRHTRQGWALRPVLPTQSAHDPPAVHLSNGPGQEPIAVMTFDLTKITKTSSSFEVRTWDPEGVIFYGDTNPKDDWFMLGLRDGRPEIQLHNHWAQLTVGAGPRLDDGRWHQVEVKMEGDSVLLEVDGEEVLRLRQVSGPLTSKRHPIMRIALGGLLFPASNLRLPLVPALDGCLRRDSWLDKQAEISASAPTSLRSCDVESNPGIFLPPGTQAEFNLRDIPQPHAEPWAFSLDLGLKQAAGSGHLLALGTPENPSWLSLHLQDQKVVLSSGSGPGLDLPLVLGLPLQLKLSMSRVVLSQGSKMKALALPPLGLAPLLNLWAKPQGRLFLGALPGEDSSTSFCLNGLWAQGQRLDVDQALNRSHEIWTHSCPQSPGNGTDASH

[3] = Stability in human serum assessed as intact compound remaining at 10 to 20 uCi/mL after 60 mins by size-exclusion HPLC analysis; assay type: ADME, cell-free; details: read-out: Stability; summary of the method: as §1
Albumin [4] = target: Albumin (Homo sapiens, UniProt P02768); assay: Binding affinity to human serum albumin at 10 to 20 uCi/mL after 60 mins by size-exclusion HPLC analysis; assay type: ADME; details: isolated protein, 1 h; summary of the method: as §1
Albumin (Homo sapiens, UniProt P02768), sequence (P02768 whole entry): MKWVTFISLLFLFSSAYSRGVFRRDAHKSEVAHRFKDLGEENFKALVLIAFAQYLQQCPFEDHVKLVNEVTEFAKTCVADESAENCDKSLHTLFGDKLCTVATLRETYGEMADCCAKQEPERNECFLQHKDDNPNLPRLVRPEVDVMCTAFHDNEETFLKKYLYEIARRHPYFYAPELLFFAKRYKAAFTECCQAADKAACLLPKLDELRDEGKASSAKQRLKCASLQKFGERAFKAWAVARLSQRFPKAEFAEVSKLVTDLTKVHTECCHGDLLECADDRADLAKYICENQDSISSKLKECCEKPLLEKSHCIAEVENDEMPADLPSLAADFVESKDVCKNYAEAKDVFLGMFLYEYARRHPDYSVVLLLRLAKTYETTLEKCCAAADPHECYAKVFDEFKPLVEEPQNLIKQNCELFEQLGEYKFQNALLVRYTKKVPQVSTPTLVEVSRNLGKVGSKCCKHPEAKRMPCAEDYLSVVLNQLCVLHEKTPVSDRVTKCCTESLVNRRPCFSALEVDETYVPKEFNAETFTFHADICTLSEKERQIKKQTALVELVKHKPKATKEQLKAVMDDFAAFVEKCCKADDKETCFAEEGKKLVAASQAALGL

[5] = Stability in human serum assessed as intact compound remaining at 10 to 20 uCi/mL after 60 mins by reversed phase HPLC analysis; assay type: ADME, cell-free; details: read-out: Stability
Summary of the method: (§2)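 After 60 min incubation in human, rabbit or mouse serum, incubation mixtures were extracted. Extracts were run on C18 reverse-phase HPLC with H2O/CH3CN, both with 0.07% TFA: 100% aqueous for 10 min, then 0–95% CH3CN over 30 min, held 20 min. Intact radioactive compound was distinguished from degradation product against nonradioactive reference standards.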

Albumin [6] = target: Albumin (Oryctolagus cuniculus, UniProt P49065); assay: Binding affinity to rabbit serum albumin at 10 to 20 uCi/mL after 60 mins by size-exclusion HPLC analysis; assay type: ADME; details: isolated protein, 1 h; summary of the method: as §1
Albumin (Oryctolagus cuniculus, UniProt P49065), sequence (P49065 whole entry): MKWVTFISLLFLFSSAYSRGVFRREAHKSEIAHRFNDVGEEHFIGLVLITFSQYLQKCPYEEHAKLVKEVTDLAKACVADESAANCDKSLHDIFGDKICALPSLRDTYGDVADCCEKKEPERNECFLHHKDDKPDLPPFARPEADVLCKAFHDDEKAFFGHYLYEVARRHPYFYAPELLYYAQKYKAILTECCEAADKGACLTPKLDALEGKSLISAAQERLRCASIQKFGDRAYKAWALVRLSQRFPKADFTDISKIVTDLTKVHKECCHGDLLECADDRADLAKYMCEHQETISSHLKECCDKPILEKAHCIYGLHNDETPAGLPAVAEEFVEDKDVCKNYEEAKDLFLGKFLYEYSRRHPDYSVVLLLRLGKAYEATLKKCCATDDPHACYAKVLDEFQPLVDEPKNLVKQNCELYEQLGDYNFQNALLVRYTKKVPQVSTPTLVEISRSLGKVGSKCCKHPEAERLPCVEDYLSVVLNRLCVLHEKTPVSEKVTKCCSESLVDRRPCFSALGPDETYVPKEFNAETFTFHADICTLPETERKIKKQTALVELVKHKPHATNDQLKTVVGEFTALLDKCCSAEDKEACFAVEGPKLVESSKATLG

Albumin [7] = target: T2, Albumin (Mus musculus, UniProt P07724); assay: Binding affinity to mouse serum albumin at 10 to 20 uCi/mL after 60 mins by size-exclusion HPLC analysis; assay type: ADME; details: isolated protein, 1 h; summary of the method: as §1
T2 sequence (P07724 whole entry): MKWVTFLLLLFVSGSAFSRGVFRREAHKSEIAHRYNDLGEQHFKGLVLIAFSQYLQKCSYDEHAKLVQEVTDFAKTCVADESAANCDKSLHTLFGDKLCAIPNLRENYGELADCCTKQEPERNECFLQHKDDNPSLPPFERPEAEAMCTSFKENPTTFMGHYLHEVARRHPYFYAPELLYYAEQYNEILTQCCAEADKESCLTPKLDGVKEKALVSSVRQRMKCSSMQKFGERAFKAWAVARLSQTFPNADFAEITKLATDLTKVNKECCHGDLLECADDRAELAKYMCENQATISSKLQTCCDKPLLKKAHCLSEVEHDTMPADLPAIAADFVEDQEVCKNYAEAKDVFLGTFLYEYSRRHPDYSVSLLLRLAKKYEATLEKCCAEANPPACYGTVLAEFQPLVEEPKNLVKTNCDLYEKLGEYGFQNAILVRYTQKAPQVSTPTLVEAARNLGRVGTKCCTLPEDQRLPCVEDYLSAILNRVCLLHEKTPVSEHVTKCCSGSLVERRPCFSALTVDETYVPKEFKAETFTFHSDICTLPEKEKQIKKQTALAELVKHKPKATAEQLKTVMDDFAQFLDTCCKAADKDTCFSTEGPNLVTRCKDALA

[8] = Stability in mouse serum assessed as intact compound remaining at 10 to 20 uCi/mL after 60 mins by reversed phase HPLC analysis; assay type: ADME, cell-free; details: read-out: Stability; summary of the method: as §2
Albumin [9] = target: T2, Albumin; assay: Binding affinity to mouse serum albumin at 10 to 20 uCi/mL after 60 mins by reversed phase HPLC analysis; assay type: ADME; details: isolated protein, 1 h
[10] = Stability in rabbit serum assessed as intact compound remaining at 10 to 20 uCi/mL after 60 mins by reversed phase HPLC analysis; assay type: ADME, cell-free, Oryctolagus cuniculus; details: read-out: Stability; summary of the method: as §2
[11] = target: T1, Sex hormone-binding globulin; assay: Binding affinity to human sex hormone binding globulin at 10 to 20 uCi up to 6 hrs by reversed phase HPLC analysis; assay type: ADME
[12] = Stability in mouse serum assessed as intact compound remaining at 10 to 20 uCi/mL after 60 mins by size-exclusion HPLC analysis; assay type: ADME, cell-free; details: read-out: Stability; summary of the method: as §1
OVCAR-3 [13] = assay: Antitumor activity against human OVCAR-3 cells xenografted in athymic NCr mouse at 14 uCi, ip administered 12 days after tumor implantation as single dose measured 5 weeks after implantation; assay type: functional, organism-based; details: tested as the 125I-labelled form
Summary of the method: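 Athymic NCr-nu/nu female mice bearing ip OVCAR-3 implants; compound given ip either as one 14 μCi/mouse dose or as three escalating daily doses of 5, 10 and 15 μCi/mouse (total 30 μCi); tumor response assessed at necropsy.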

OVCAR-3 [14] = assay: Antitumor activity against human OVCAR-3 cells xenografted in athymic NCr mouse administered 12 days after tumor implantation at a escalating dose of 5 uCi, ip of day 1, 20 uCi, ip on day 2, 15 uCi, ip on day 3 measured 5 weeks after implantation; assay type: functional, organism-based; details: tested as the 125I-labelled form
[15] = Stability in human OVCAR-3 cells expressing androgen receptor assessed as assessed as compound degradation at 0.01 to 5 uCi/mL up to 24 hrs by silica gel instant thin layer chromatography; assay type: ADME, cell-based; details: read-out: Activity
[16] = Stability in human OVCAR-3 cells expressing androgen receptor assessed as half life at 0.01 to 5 uCi/mL by silica gel instant thin layer chromatography; assay type: ADME, cell-based

Structure (SMILES)	remaining at 1 h [1] [%]	Activity [2]	remaining at 1 h [3] [%]	Activity (Albumin [4])	remaining at 1 h [5] [%]	Activity (Albumin [6])	Activity (Albumin [7])	remaining at 1 h [8] [%]	Activity (Albumin [9])	remaining at 1 h [10] [%]	Activity [11]	remaining at 1 h [12] [%]	Activity (OVCAR-3 [13])	Activity (OVCAR-3 [14])	metabolised at 24 h [15] [%]	half-life [16] [min]
CCOC(=O)CCC(=O)O[C@H]1C[C@H](n2cc([125I])c(=O)[nH]c2=O)O[C@@H]1CO	< 2	Not Active	> 90	Not Active	> 90	Not Active	Not Active	< 2	Not Active	< 2	Not Active	< 2	–	–	–	–
C[C@]12CCC(=O)C[C@@H]1CC[C@@H]1[C@@H]2CC[C@]2(C)[C@@H](OC(=O)CCC(=O)O[C@H]3C[C@H](n4cc(I)c(=O)[nH]c4=O)O[C@@H]3CO)CC[C@@H]12	–	–	–	–	–	–	–	–	–	–	–	–	inactive	inactive	–	–
C[C@]12CCC(=O)C[C@@H]1CC[C@@H]1[C@@H]2CC[C@]2(C)[C@@H](OC(=O)CCC(=O)O[C@H]3C[C@H](n4cc([123I])c(=O)[nH]c4=O)O[C@@H]3CO)CC[C@@H]12	–	–	–	–	–	–	–	–	–	–	–	–	–	–	> 70	792
O=c1[nH]c(=O)n([C@H]2C[C@H](O)[C@@H](COP(=O)(O)O)O2)cc1[125I]	30	Not Active	30	Not Active	30	Not Active	Not Active	–	Not Active	30	Not Active	–	–	–	–	–
